Active and inactive are the calls of the source. The rule behind the calls is not given here.

Series [1] deals with T1, Carboxypeptidase A1 (Homo sapiens, UniProt P15085).
T1 sequence (P15085 whole entry): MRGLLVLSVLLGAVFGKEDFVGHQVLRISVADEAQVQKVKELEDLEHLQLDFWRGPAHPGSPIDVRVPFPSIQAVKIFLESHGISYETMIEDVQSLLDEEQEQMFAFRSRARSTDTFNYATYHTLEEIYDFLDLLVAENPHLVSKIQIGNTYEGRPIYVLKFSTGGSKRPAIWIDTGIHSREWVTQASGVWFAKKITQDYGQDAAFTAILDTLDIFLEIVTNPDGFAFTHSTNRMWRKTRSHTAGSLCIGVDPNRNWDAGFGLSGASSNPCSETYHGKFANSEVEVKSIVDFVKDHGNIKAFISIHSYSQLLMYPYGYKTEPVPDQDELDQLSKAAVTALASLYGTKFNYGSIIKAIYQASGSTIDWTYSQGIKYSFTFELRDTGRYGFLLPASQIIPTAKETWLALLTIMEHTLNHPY
The series can be described thus: Inhibition of human CPA1 using AAFP as substrate preincubated for 45 mins to 2 hrs measured at 30 sec intervals for 15 mins by UV/vis-spectrophotometry. The gist of the method: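 hCPA1 was used at 1.0x10-8 M with AAFP substrate at 1.0x10-4 M, read at 355 nm. Enzyme and inhibitor were preincubated 45 min at 37 °C before substrate was added. Initial velocities were read every 30 sec for 15 min, in triplicate. Apparent Ki came from a fit to the tight-binding equation.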

Series [2] addresses T2, Carboxypeptidase D (Homo sapiens) (UniProt O75976).
T2 sequence (whole entry): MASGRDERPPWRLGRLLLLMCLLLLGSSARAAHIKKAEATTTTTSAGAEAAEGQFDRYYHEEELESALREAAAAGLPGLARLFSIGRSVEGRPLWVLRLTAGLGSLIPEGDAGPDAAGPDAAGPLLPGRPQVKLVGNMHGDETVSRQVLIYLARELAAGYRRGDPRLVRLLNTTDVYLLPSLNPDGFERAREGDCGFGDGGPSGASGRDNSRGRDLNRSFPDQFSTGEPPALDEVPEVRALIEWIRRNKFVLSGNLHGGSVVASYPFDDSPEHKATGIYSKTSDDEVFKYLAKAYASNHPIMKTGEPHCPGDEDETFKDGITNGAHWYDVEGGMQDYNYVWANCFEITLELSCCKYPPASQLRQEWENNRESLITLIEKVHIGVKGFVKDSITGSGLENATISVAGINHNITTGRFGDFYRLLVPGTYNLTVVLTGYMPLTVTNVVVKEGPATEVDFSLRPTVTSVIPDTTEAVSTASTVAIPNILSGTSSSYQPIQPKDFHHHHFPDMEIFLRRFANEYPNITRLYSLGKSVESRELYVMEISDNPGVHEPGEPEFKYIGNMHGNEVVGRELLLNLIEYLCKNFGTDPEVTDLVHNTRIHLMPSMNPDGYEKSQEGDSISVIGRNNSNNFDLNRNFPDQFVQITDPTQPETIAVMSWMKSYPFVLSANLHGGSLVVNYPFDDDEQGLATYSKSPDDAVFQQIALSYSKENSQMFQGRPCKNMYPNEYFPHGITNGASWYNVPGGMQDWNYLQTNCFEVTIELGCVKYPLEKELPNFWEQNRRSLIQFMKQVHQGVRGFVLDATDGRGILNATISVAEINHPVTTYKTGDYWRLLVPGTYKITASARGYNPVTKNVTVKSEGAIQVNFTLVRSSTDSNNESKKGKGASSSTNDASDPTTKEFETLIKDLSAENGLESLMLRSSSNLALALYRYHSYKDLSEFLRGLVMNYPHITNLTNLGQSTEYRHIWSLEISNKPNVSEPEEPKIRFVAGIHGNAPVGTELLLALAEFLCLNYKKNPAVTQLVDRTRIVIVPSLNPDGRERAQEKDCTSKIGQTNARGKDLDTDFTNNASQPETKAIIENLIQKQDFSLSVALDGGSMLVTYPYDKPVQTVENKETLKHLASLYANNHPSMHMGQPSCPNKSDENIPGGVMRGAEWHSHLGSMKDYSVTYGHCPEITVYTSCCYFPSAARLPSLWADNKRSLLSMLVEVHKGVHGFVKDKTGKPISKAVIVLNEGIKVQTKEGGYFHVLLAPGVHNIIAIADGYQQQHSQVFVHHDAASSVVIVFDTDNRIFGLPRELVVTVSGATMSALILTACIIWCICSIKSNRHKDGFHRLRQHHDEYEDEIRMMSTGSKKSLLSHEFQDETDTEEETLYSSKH
Kind of series: Inhibition of human CPD at 1 nM to 1 mM using AAFA as substrate preincubated for 45 mins to 2 hrs measured at 30 sec intervals for 15 mins by UV/vis-spectrophotometry. The gist of the method: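 hCPD was used at 2.0x10-8 M with AAFA substrate at 1.0x10-4 M, monitored at 355 nm. Buffer was 20 mM Tris-HCl pH 7.5, 100 mM NaCl, 1% DMSO, 0.05% Brij-35. Preincubation was 45 min at 37 °C. Residual activity at a range of inhibitor concentrations was measured from initial rates (30 sec reads, 15 min), in triplicate. Kiapp came from the tight-binding fit.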

For series [3], the target named is T1, Carboxypeptidase A1. The series can be described thus: Inhibition of human CPA1 using AAFP as substrate assessed as apparent first-order rate constant measured at pre-steady state by measuring Koff/Kon ratio by spectrophotometry. The following applies: read-out: Ki(app).
The target in series [4] is T1, Carboxypeptidase A1. The series can be described thus: Inhibition of human CPA1 using AAFP as substrate measured at pre-steady state by spectrophotometry.
The target in series [5] is T3, Carboxypeptidase A1 (Homo sapiens) (UniProt P15085).
T3 sequence (whole entry): T1 sequence (P15085 whole entry)
The series can be described thus: Inhibition of human CPA1 using AAFP as substrate assessed as association rate constant measured at pre-steady state by spectrophotometry.

For series [6], the target named is T3, Carboxypeptidase A1 (Homo sapiens). The series can be described thus: Inhibition of human CPA1 using AAFP as substrate assessed as dissociation rate constant measured at pre-steady state by spectrophotometry.
Series [7] deals with HeLa. Kind of series: Cytotoxicity against human HeLa cells assessed as reduction in cell viability at 1 to 5 uM after 24 hrs by XTT assay. The class given is cell-based. In short, it runs like this:
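Cells were exposed to compound at 1 and 5 µM for 24h in culture, and viability was then read by the XTT assay.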
A general note: Formazan colour is commonly taken as a measure of viable cells.

For series [8], the target named is Matrix metalloproteinase-9 (Homo sapiens, UniProt P14780). Kind of series: Inhibition of human MMP9 using fluorogenic Mca-Pro-Leu-Gly-Leu-Dpa-Ala-Arg-NH2 peptide as substrate preincubated for 45 mins measured at 30 sec intervals for 15 mins by UV/vis-spectrophotometry. In short, it runs like this: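 MMPs at nanomolar level with fluorogenic Mca-Pro-Leu-Gly-Leu-Dpa-Ala-Arg-NH2 substrate in 50 mM Tris-HCl pH 6.8, 10 mM CaCl2. Enzyme, inhibitor and buffer preincubated 45 min at 37 °C, then substrate added; initial velocities from 30-sec reads over 15 min, in triplicate.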
Sequence of Matrix metalloproteinase-9 (P14780 whole entry): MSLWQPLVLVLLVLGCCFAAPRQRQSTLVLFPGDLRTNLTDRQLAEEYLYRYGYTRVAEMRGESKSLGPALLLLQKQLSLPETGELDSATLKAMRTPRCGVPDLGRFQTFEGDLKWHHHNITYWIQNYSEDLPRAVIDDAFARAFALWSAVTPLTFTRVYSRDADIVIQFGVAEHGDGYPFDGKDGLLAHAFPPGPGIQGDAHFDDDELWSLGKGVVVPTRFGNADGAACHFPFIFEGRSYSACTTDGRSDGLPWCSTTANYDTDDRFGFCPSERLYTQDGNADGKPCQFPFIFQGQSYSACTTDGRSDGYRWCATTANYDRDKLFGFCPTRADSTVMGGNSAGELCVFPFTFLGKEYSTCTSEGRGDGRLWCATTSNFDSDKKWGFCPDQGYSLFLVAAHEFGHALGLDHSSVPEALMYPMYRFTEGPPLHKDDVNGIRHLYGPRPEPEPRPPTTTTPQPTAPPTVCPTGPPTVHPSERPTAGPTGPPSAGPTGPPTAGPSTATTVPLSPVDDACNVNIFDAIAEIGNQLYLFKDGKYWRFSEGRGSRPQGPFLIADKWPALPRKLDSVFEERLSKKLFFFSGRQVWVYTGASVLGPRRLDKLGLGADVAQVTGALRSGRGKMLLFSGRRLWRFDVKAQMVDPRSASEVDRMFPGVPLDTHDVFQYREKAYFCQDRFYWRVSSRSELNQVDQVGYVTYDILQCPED

For series [9], the species on record is Homo sapiens. Kind of series: Inhibition of pepsin (unknown origin) at 1 nM to 1 mM using H-Leu-Ser-p-nitro-Phe-Nle-Ala-Leu-OMe peptide as substrate preincubated for 45 mins measured at 30 sec intervals for 15 mins by UV/vis-spectrophotometry. In short, it runs like this: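 Pepsin 1.0x10-8 M with 2.0x10-4 M LSPNP substrate in 100 mM acetate pH 4.4, monitored at 310 nm. Inhibitor preincubated with enzyme 45 min at 37 °C; initial velocities over 15 min at 30-sec intervals; triplicate.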

Regarding `CC(=O)N[C@@H](CCCCN)C(=O)N[C@@H](C)P(=O)(O)C[C@@H](CCc1ccccc1)C(=O)O`, the Ki in [1] was 1.2 nM. For the same molecule, the inhibition result in series [2] is “inactive”.

Regarding `CC(=O)N[C@@H](CC(C)C)C(=O)N[C@@H](C)P(=O)(O)C[C@@H](CCc1ccccc1)C(=O)O`, the Ki in series [3] was found to be 0.47 nM; in series [1], 0.087 nM; in series [4], 0.14 nM. Besides, in series [2], the inhibition entry is “inactive”. Also, the K in series [5] came to 1.27 ×10⁵ /M/s; in [6], 6 ×10⁻⁵ /s.

For the molecule `CC(=O)N[C@@H](CC(C)C)C(=O)N[C@@H](Cc1ccccc1)P(=O)(O)C[C@@H](CCc1ccccc1)C(=O)O`, the Ki in [1] came to 0.08 nM. In addition, the inhibition entry in series [2] is “inactive”.

`CC(=O)N[C@@H](CO)C(=O)N[C@@H](C)P(=O)(O)C[C@@H](CCc1ccccc1)C(=O)O` showed a Ki in series [1] of 5.9 nM. Further, the inhibition entry in series [2] is “inactive”.

Turning to `CC(=O)NCCOCCOCC(=O)N[C@@H](Cc1ccc(O)cc1)C(=O)N[C@@H](C)P(=O)(O)C[C@@H](CCc1ccccc1)C(=O)O`, the Ki in series [3] came to 0.53 nM; in [1], 0.129 nM; in series [4], 0.16 nM. In addition, the inhibition entry in series [2] was “inactive”. Besides, the K amounted to 1.33 ×10⁵ /M/s in [5] and 7 ×10⁻⁵ /s in [6].

`C[C@H](NC(=O)[C@H](Cc1ccc(O)cc1)NC(=O)COCCOCCN)P(=O)(O)C[C@@H](CCc1ccccc1)C(=O)O` had a Ki in series [1] of 0.3 nM. Besides, the inhibition result in series [2] is “inactive”.

`CC(=O)N[C@@H](CCC(=O)O)C(=O)N[C@@H](C)P(=O)(O)C[C@@H](CCc1ccccc1)C(=O)O` displayed a Ki in [1] of 3.1 nM. In addition, the inhibition entry in series [2] was “inactive”.

Take `CC(=O)N[C@@H](Cc1ccc(O)cc1)C(=O)N[C@@H](C)P(=O)(O)C[C@@H](CCc1ccccc1)C(=O)O`: the Ki amounted to 0.53 nM in series [3], 0.107 nM in series [1] and 0.16 nM in [4]. Also, in series [7], the Activity result was “Non-Toxic”. For the same molecule, in series [2], the inhibition result is “inactive”. Moreover, the K stood at 1.44 ×10⁵ /M/s in series [5] and 7.6 ×10⁻⁵ /s in series [6].

On to `C[C@H](NC(=O)[C@H](Cc1ccc(O)cc1)NC(=O)COCCOCCNC(=O)CCOCCOCCOCCNC(=O)CCc1ccc(C(=C\C=C2\N(CCCCS(=O)(=O)O)c3ccc4c(S(=O)(=O)[O-])cc(S(=O)(=O)O)cc4c3C2(C)C)/C=C/C2=[N+](CCCCS(=O)(=O)O)c3ccc4c(S(=O)(=O)O)cc(S(=O)(=O)O)cc4c3C2(C)C)cc1)P(=O)(O)C[C@@H](CCc1ccccc1)C(=O)O`, for which the Ki in series [3] was 0.24 nM; in series [8], 2590 nM; in series [1] it was 0.089 nM; in series [4], 0.07 nM. Also, the inhibition result in [2] and in series [9] was “inactive” throughout. The K in series [5] stood at 2.03 ×10⁵ /M/s; in series [6], 4.8 ×10⁻⁵ /s.

In turn, `CC(=O)N1CCC[C@H]1C(=O)N[C@@H](C)P(=O)(O)C[C@@H](CCc1ccccc1)C(=O)O` gave a Ki in series [1] of 1.7 nM. Moreover, in series [2], the inhibition entry was “inactive”.

(Values after ChEMBL document CHEMBL4411328, “Synthesis and Structural/Functional Characterization of Selective M14 Metallocarboxypeptidase Inhibitors Based on Phosphinic Pseudopeptide Scaffold: Implications on the Design of Specific Optical Probes” (J Med Chem, 2019).)
